In test [1] the target is GABAA receptors composed of α1β3γ2. The settings on record: heterologous expression systems; ref Belelli et al., 2003; cited from earlier work.
Test [2] has as its system PC GABAA receptor (GABAergic IPSC in Purkinje neurons). It counts as cell-based, mouse. The settings on record: for IPSC decay time constant in the presence of etomidate: 3 µM, 10 min.
For test [3], the system named is PC GABAA receptor (β1-subunit-containing). Briefly: Loreclezole inhibition of GABA-mediated current in cultured Purkinje cells. The test is classed as cell-based, rat. The settings on record: 30 µM. The gist of the method: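 Cerebellar neurons plated on glass coverslips (2.8 × 10^5 cells), kept at 37 °C in 5% CO2 and recorded after 10–14 days in vitro. 1 s pulses of 20 µM GABA every 30 s until baseline stable; 30 µM test compound (DMSO stock diluted in saline) applied by local perfusion for 30 s, then kept through three more GABA pulses. 1 mM GABA given at end of recording. n = individual cells; mean ± SEM.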

Where two headings read alike, the source gives them in different places.

As for `CCOC(=O)c1cncn1[C@H](C)c1ccccc1` [Etomidate], the EC50 in test [1] was 4 µM. In addition, the “IPSC decay time constant in the presence of etomidate” value is 534.5 ± 42.3 ms in test [2] (slices 3 h after CA/CPR, P < 0.05 vs sham) and 837 ± 128 ms in test [2] (slices from control sham-operated mice).

Turning to `Cl/C(=C\n1cncn1)c1ccc(Cl)cc1Cl` [loreclezole], the “Initial reduction in GABA-mediated current” value in test [3] (30 s pre-application, 20 µM GABA pulses) turned out to be 30%. In addition, in test [3] (20 µM GABA pulses every 30 s, n = 4), the “Maximal decrease in GABA-mediated current with subsequent pulses of GABA” value amounted to 65.5 ± 6.8%.

As to picrotoxin, in test [2] (data not shown), the “Effect on outward GABAergic IPSC in Purkinje neurons” value is listed as “blocked”.

The term EC50 denotes the concentration that produces a half-maximal response.

The values are drawn from publication PMC3772679 (The European journal of neuroscience, 2012).
